SKKanGAS inh: blocks kanamycin growth of S. pyogenes SKKanGAS strain. BacTiter-Glo, 6 h. inhibition, % at 7.5 µM. 300,000 compounds, 1.3% hits. AID 1662;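 active = mean replicate score, as percent of positive control median, at least 50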;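 also: strain carries kanamycin resistance gene driven by streptokinase promoter and grows in 40 µg/ml kanamycin; loss of luminescence reflects streptokinase promoter inhibition or plain growth inhibition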
T cruzi inh: blocks replication of Trypanosoma cruzi; inhibition, % (test concentration not listed); T. cruzi beta-gal in NIH3T3, luminescence, 90 h; 300,000 compounds, 1.4% hits;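 active = mean inhibition across valid replicates above about 55%, limit read from the data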;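 also: signal also drops with host cell toxicity which is not excluded here; higher percent means less beta-gal luminescence so fewer parasites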
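Material: NIH/3T3 host cells with β-galactosidase reporter T. cruzi; Input: 5,000 host fibroblasts per well; Medium: DMEM, 2% fetal bovine serum; Compound: 50 nL DMSO compound solution per well; Schedule: 3 h host attachment, then at least 90 h co-culture; Detection: luminescent β-galactosidase signal after 60 min lysis.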
L major viab: inhibitors of Leishmania major promastigote growth. Leishmania major promastigotes, resazurin fluorescence viability. inhibition, % at 10 µM. 200,000 compounds, 9% hits. AID 1063; in the data active = inhibition above about 50%;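 also: promastigotes grown with compound for 44 hours at 28 °C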
Mdm2 MdmX PPI: disrupts the human Mdm2-MdmX interaction. O15151+Q00987. SaOS-2 split-luciferase Mdm2/MdmX complementation, luminescence. inhibition, % at 8 µM. 330,000 compounds, 3% hits;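 active = inhibition of at least 50% at 8 µM in the primary screen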
Target sequence (O15151 whole entry, looked up): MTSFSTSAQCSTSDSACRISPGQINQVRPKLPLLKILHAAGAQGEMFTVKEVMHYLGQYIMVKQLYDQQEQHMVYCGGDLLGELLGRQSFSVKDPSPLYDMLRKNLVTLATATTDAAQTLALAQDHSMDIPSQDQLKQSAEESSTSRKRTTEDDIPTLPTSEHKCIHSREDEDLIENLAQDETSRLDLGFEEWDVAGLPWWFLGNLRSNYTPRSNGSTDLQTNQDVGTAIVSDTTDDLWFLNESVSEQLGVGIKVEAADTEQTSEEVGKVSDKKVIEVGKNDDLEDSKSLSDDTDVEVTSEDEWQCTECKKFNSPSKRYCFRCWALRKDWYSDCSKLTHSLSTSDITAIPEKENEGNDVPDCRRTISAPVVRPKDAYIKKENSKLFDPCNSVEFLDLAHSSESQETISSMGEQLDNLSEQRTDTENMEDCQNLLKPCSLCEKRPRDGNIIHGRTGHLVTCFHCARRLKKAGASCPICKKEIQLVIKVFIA
Target sequence (Q00987 whole entry, looked up): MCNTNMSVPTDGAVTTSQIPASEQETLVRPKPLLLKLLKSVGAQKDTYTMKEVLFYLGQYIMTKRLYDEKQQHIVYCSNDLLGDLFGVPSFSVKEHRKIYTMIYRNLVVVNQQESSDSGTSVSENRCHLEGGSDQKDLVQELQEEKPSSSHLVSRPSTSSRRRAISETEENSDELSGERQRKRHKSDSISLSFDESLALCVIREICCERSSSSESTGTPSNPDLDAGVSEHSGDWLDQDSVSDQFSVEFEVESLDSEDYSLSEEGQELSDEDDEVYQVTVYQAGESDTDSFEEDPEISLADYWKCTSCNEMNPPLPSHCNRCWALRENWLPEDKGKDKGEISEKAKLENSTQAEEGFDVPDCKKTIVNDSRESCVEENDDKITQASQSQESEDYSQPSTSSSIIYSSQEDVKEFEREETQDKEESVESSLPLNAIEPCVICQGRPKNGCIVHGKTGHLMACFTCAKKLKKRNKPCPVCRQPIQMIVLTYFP
CSC inhib: cancer stem cell inhibition | cancer stem cell-like cells viability, luminescence | inhibition, % at 7.5 µM | 300,000 compounds, 1.1% hits | AID 2717; in the data active = inhibition above about 75%; tested in HMLE shEcad cells
Beta apoptosis: blocks beta cell apoptosis. INS-1E cytokine-induced death, ATP luminescence, 48 h; percent of positive-control rescue, neutral wells zero. protection from apoptosis, % (test concentration not listed). 300,000 compounds, 0.8% hits. AID 435005;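 active = Every replicate reaches about 75%, or at least half do and their mean reaches it too, limit read from the data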;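 also: higher means more ATP so stronger rescue from cytokine killing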
Large screens that a line does not name were inactive. Hits are enriched below; roughly 9.4% of the tested compounds scored in any of these assays.

CCc1ccc(NC(=O)c2ccc(C3SCC(=O)N3CCc3ccccc3)cc2)cc1 (stereo unspecified)	L major viab 93
O=C(Nc1ccc(C2=NCCN2)cc1)c1ccc(C(=O)Nc2ccc(C3=NCCN3)cc2)c([N+](=O)[O-])c1	none (no result: L major viab)
Cc1ccccc1C(=O)O[C@H]1[C@H](Cc2ccccc2)NS(=O)(=O)[C@H]2CC3C=C[C@]12O3	none (no result: SKKanGAS inh, T cruzi inh, L major viab)
CC(C)Cn1c(N)c(C(=O)COC(=O)c2cc(C(F)(F)F)nc3ccccc23)c(=O)n(C)c1=O	none (no result: SKKanGAS inh, T cruzi inh)
CC1CCCCN1C/C=C/c1ccccc1[N+](=O)[O-] (stereo unspecified)	L major viab 85.2
CC1CC(C)CN(S(=O)(=O)c2ccc3c(c2)oc(=O)n3CC(=O)NCCCOC(C)C)C1 (stereo unspecified)	none (no result: L major viab)
Oc1[nH]c(N=C2N=c3ccccc3=N2)c2ccccc12	SKKanGAS inh 82, Beta apoptosis 113 (no result: L major viab, Mdm2 MdmX PPI)
COC(=O)c1ccc(-c2ccc(C(c3c(C)[nH][nH]c3=O)c3c(C)[nH][nH]c3=O)o2)cc1	L major viab 97 (no result: CSC inhib)
O=C(CN1CCN(c2ccc(F)cc2)CC1)c1ccc2c(c1)OCO2	L major viab 88.5
CC(C)(C)n1[nH]c2c3c(ccc2c1=O)C(=O)c1ccccc1C3=O	L major viab 95, Beta apoptosis 86
O=C(COc1ccccc1Cl)Nc1cnn(Cc2ccccc2)c1	none
CCCN1CCC(N(C)CCc2ccc(OC)c(OC)c2)CC1	T cruzi inh 56
CCc1ccc(NC(=O)CSc2nc(=O)n(CCN(C)C)c3c2CCCC3)cc1	none (no result: L major viab)
CC1CC(C)CN(C(=S)Nc2ccc3nc4n(c(=O)c3c2)CCCCC4)C1 (stereo unspecified)	L major viab 85 (no result: CSC inhib)
OC1(c2ccc(Br)cc2)CCNCC1	L major viab 84
Cn1ccc(NC(=O)Nc2cccc([N+](=O)[O-])c2)n1	none
Nc1ccc2nc(SCC(=O)Nc3ccc(N4CCOCC4)c(Cl)c3)sc2c1	none
O=C(c1cc(NC(=O)C23CC4CC(CC(C4)C2)C3)cc(NC(=O)C23CC4CC(CC(C4)C2)C3)c1)N1CCCCC1	L major viab 91.4 (no result: Beta apoptosis)
CCC1CCCCN1C/C=C/c1ccccc1[N+](=O)[O-] (stereo unspecified)	L major viab 89.7
C=CCN(c1ccccc1)S(=O)(=O)c1ccc(Cl)c(C(=O)OCC(=O)c2[nH]c(C)c(C(C)=O)c2C)c1	L major viab 76
CC1(C)C(=O)Nc2ccccc2N1C(=O)CSc1ncccn1	none (no result: Beta apoptosis)
COc1cccc(OCc2cc(C(=O)N3CCN(C(C)=O)CC3)no2)c1	none (no result: L major viab)
CC(=O)Nc1ccccc1NC(=O)C/C(C)=N/NC(=O)c1cccnc1	none (no result: L major viab)
CCOc1ccc(C(=O)Nc2ccc(-c3cc4ccccc4oc3=O)c(C)c2)cc1[N+](=O)[O-]	L major viab 56
C=CCN1C(=O)/C(=N/n2cnnc2)c2ccccc21	none
COc1ccc2nc(C)cc(Nc3ccc(N4CCOCC4)cc3)c2c1	T cruzi inh 61, L major viab 51 (no result: CSC inhib, Beta apoptosis)
CCCC(=O)Nc1ccc2nc(SCC(=O)Nc3ccc(N4CCOCC4)c(Cl)c3)sc2c1	L major viab 99
COc1ccc(CN(C)C(=O)c2cccc(S(=O)(=O)N3CCc4ccccc43)c2)c(OC)c1	none (no result: SKKanGAS inh, T cruzi inh, L major viab, CSC inhib)
Cc1ccc(-n2nnnc2SCc2nc3sc(C)c(C)c3c(=O)[nH]2)cc1	L major viab 58
CC(C)=CCN1CCNC(=O)C1CC(=O)NCc1nc(C)c(C)s1 (stereo unspecified)	none
CNC(=S)NC1CC2CCCC(C1)N2Cc1ccco1 (stereo unspecified)	none
NC1=NC(=O)C(Cc2ccc(Br)cc2)S1 (stereo unspecified)	none (no result: L major viab, Beta apoptosis)
CCOCCCNS(=O)(=O)c1ccc(NC(=O)N2c3ccccc3Sc3ccccc32)cc1	L major viab 100 (no result: CSC inhib, Beta apoptosis)
COc1ccc(NC(=O)CN(C)C(=O)CNC(=O)c2cccs2)cc1	none (no result: L major viab)
CSCC[C@H](NC(=O)C1CCN(S(=O)(=O)c2ccc(C)cc2)CC1)C(=O)NC1CCS(=O)(=O)C1 (stereo partly specified)	none
CCn1nc(C)c(CN2CCc3c([nH]c4ccccc34)C2c2ccc(F)c(OC)c2)c1C (stereo unspecified)	L major viab 74
C=C(C)C1CC=C(CN2CCC(O)CC2)CC1 (stereo unspecified)	L major viab 93
OCCCCNCc1ccc(OCc2ccc(Cl)cc2)cc1	T cruzi inh 57, L major viab 100 (no result: CSC inhib, Beta apoptosis)
COc1cccc(C(=O)N2CCN(C3CCC(c4ccccc4)CC3)CC2)c1OC (stereo unspecified)	L major viab 100 (no result: SKKanGAS inh, T cruzi inh)
CC(C)Cn1c(N)c(C(=O)COC(=O)c2ccc([N+](=O)[O-])o2)c(=O)n(C)c1=O	L major viab 87.8
c1ccc(-c2nc(N3CCN(c4ccccc4)CC3)nc(-n3ccnc3)n2)cc1	SKKanGAS inh 60, T cruzi inh 60, L major viab 67 (no result: Beta apoptosis)
C/C(=N\NC(=S)NCCc1ccccc1)c1cccc(Br)c1	none
C=CCNC(=S)N1CCC(C(=O)c2ccc(F)cc2)CC1	none (no result: L major viab)
O=C(CNC1CCCCC1)Nc1cccc([N+](=O)[O-])c1	none (no result: L major viab)
CCN1c2ccccc2N(C)C1(C)c1ccccc1 (stereo unspecified)	L major viab 99, Beta apoptosis 106 (no result: SKKanGAS inh, T cruzi inh, Mdm2 MdmX PPI)
COc1ccc(-c2cn3cc(C(=O)NN)ccc3n2)cc1	none
CCN=C1S/C(=C\c2cc(Br)c(O)c(OC)c2)C(=O)N1CC	none (no result: L major viab, CSC inhib, Beta apoptosis)
CCc1cccc2c(C(=O)CSc3nncn3-c3ccccc3OC)c[nH]c12	none
O=C(CC12CC3CC(CC(C3)C1)C2)N/N=C/c1ccncc1	L major viab 68
CCCCCCNCc1cccc(Br)c1	L major viab 53.6
CCOC(=S)SCc1cn2cccc(C)c2n1	none
O=S(=O)(Nc1ccc(N=Nc2ccccc2)cc1)c1ccccc1	none (no result: CSC inhib)
CCC1Oc2ccc(C)cc2N(CC(=O)N(Cc2cccnc2)Cc2ccc(C)o2)C1=O (stereo unspecified)	T cruzi inh 57.1, L major viab 100.3
Cc1ccc(CN=C(Nc2ccccc2)NC2CCCCC2)cc1	L major viab 60
CCOC(=O)c1c(C)n(C)c2ccc(OCC(O)CNC(CC)CO)cc12 (stereo unspecified)	none
CCCN(CC#CC(O)(c1ccccc1)c1cccnc1)CCC (stereo unspecified)	T cruzi inh 65
Cc1ccccc1OCC(=O)NNC(=S)NC(=O)c1ccccc1[N+](=O)[O-]	none
Nc1c(Cl)c(Cl)nc(C(=O)OCC(=O)NC2CCCCC2)c1Cl	none (no result: L major viab)
O=C(NC1CCCCC1)Sc1ccc(Cl)cc1	T cruzi inh inconclusive, L major viab 63.5
O=C(Nc1ccccc1)c1cc2c(=O)c3ccccc3oc2nc1C(F)(F)F	none (no result: Beta apoptosis)
O=[N+]([O-])c1cc(C(F)(F)F)cc([N+](=O)[O-])c1N1CCN(S(=O)(=O)c2ccccc2)CC1	L major viab 51.3
Cc1ccc2c(CC(=O)OCC(=O)Nc3ccc(Cl)cn3)coc2c1	L major viab 51
O=C(COc1coc(CN2CCN(c3ccccc3)CC2)cc1=O)Nc1ccc(F)cc1	none (no result: L major viab, Beta apoptosis)
COc1ccc(N2CCN(C(c3cc4cc(C)ccc4[nH]c3=O)c3nnnn3Cc3ccccc3)CC2)cc1 (stereo unspecified)	L major viab 99
